Measured values from different studies.
Lines come from different studies, so protocols differ.
Target: Glycogen synthase kinase-3 alpha (GSK3A, Homo sapiens, UniProt P49840)

c1cnn2ncc(-c3ccnc(N4CCC45COC5)n3)c2c1 — remaining binding (binding; 1 µM): 100%
O=C(NCc1ncc(C(F)(F)F)cc1Cl)c1ccc2c(c1)C1(CCS(=O)(=O)CC1)[C@H](C1CC1)N2S(=O)(=O)c1ccc(F)cc1 — remaining binding (cell-free assay; competition with immobilised ligand; 1 µM): 100%
O=C(Nc1c[nH]nc1C(=O)NC1CCNCC1)c1cc(F)cc(F)c1 — remaining binding (binding; competition with immobilised ligand; 1 µM): 14%
F[C@@H]1CCN(c2nccc(-c3cnn4ncccc34)n2)C1 — remaining binding (binding; 1 µM): 100%
CNC(=O)[C@@H]1CC[C@@H](n2c(-c3ccc4cnccc4c3)nc3ccc(C(=O)NCc4cccc(C(N)=O)c4)cc32)C1 — remaining binding (binding; competition with immobilised ligand; 1 µM): 85%
CN(CCCC(F)(F)F)c1nccc(-c2cnn3ncccc23)n1 — remaining binding (binding; 1 µM): 100%
FC(F)(F)Oc1cccc(-c2cnc3ccc(-c4ccncc4)nn23)c1 — remaining binding (cell-free assay; competition with immobilised ligand; 5 µM): 44%
COc1ncc2cc3ccccc3nc2c1C#N — remaining binding (cell-free assay; competition with immobilised ligand; 5 µM): 94%
COCCOc1nc(-c2ccc(Cl)nc2)nc2c1CN(C(=O)c1ncn3ccccc13)CC2 — remaining binding (cell-free assay; competition with immobilised ligand; 0.1 µM): 100%
CCN1CCN(Cc2ccc(C(=O)Nc3ccc(C)c(Oc4ccc5c(c4)CC(=O)N5)c3)cc2C(F)(F)F)CC1 — remaining binding (binding; competition with immobilised ligand; 1 µM): 100%
O=C(NCCCN1CCOCC1)c1ccc(Nc2nccc(-c3cc4ccccc4s3)n2)cc1 — remaining binding (binding; competition with immobilised ligand; 1 µM): 92%
CN(C)C(=O)Cn1cc(-c2nc([C@@](C)(c3ccc(-c4cnc(N)nc4)cc3)C3CC3)no2)cn1 — remaining binding (cell-free assay; competition with immobilised ligand; 1 µM): 100%
O=C(NCCCN1CCOCC1)c1ccc(Nc2ncc(Cl)c(-c3ccc(Cl)s3)n2)cc1 — remaining binding (binding; competition with immobilised ligand; 1 µM): 43%
c1cncc(-c2cccc(Nc3nccc(NC4CCCCC4)n3)c2)c1 — remaining binding (binding; competition with immobilised ligand; 10 µM): 65%
N[C@H]1CCN(c2nccc(-c3cnn4ncccc34)n2)C1 — remaining binding (binding; 1 µM): 86%
CC(C)(O)c1cncc(-c2nc3ccc(F)cc3n2C2CC2)c1 — remaining binding (cell-free assay; competition with immobilised ligand; 1 µM): 100%
CC1CCCN1c1nccc(-c2cnn3ncccc23)n1 (stereo not drawn) — remaining binding (binding; 1 µM): 94%
Cn1nc(C(=O)NCc2ccc(C(=O)O)cc2)cc1-c1ccc2[nH]ccc2c1 — remaining binding (cell-free assay; competition with immobilised ligand; 0.1 µM): 61%
C[C@@H]1CCN(c2nccc(-c3cnn4ncccc34)n2)C1 — remaining binding (binding; 1 µM): 80%
Cc1nc(C2CCN(C(=O)c3ccc(OC(F)(F)F)cc3N)CC2)c2ncc(N3CCN(C)CC3)cc2n1 — remaining binding (cell-free assay; competition with immobilised ligand; 1 µM): 85%
O=C(c1ccc(Nc2ncc(Cl)c(-c3ccc(Cl)s3)n2)cc1)N1CCC(N2CCCC2)CC1 — remaining binding (binding; competition with immobilised ligand; 1 µM): 22%
